Reference: PMC3375352 (Journal of Medicinal Chemistry, 2012)

Key:
[1] = cited from earlier work
[2] = test system: U2OS (human osteosarcoma); test: MTT cytotoxicity assay, U2OS; format: cell-based; settings: read-out: IC50 U2OS, 72 h continuous treatment
Outline: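 Cells were grown as adherent monolayers in DMEM with 10% FBS and 1% penicillin/streptomycin at 37 °C, humidified 5% CO₂. 2000 cells/well were seeded and left for 24 h. Medium was replaced with test compound dilutions from 1–3 mM aqueous stocks for 72 h. MTT (0.8 mg/mL in DMEM) was added for 4 h, and formazan was dissolved in DMSO with 10% pH 10.5 glycine buffer. A555 was normalised to Pt-free controls and IC50 interpolated from % viability curves. Values are means of ≥3 independent experiments, each with six replicates per concentration; errors are standard deviations.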

HeLa cells = test: cellular platinum uptake by GFAAS; format: cell-based, human; settings: 10 µM, 4 h exposure
Outline: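 HeLa cells were seeded at 3×10⁵ cells/well, grown 48 h, then exposed to test compound (10 µM final) for 4 h. Cell-free medium wells served as blanks for nonspecific Pt adsorption, and parallel wells were trypsinised and counted with trypan blue. Wells were washed twice with pH 7.4 PBS and digested in hot (≈90 °C) concentrated nitric acid for 2 h. Pt was measured by GFAAS, blank-subtracted and normalised per cell; errors were derived by error propagation.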

[3] = test system: nuclear DNA of HeLa cells; test: intracellular DNA platination by GFAAS; format: cell-based, human; settings: 100 µM for 4 h, then 16 h in platinum-free medium
Outline: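 Five million HeLa cells were seeded, treated next day, and floating plus attached cells were pooled (trypsin), pelleted at 4 °C and washed with ice-cold PBS. Cells were lysed in DNAzol with 100 µg/mL RNase A. DNA was ethanol-precipitated, redissolved in 8 mM NaOH and quantified by UV-visible spectroscopy, and Pt was measured by GFAAS (pmol Pt/µg DNA). Values are means ± SD of ≥3 experiments.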

Compound	stability in water [1]	IC50 [2] [µM]	HeLa Cellular Uptake (HeLa cells) [ng Pt/10^6 cells]	Pt/DNA [3] [pmol/µg]
N.N.O=C([O-])C1(C(=O)[O-])CCC1.[Pt+2] [carboplatin]	stable for up 60 d			
N.N.[Cl][Pt][Cl] [cisplatin, cis-diamminedichloroplatinum(II)]		5 ± 2	14 ± 2	1.58 ± 0.97
